Results from ChEMBL document CHEMBL1125872, “Antiulcer agents. 5. Inhibition of gastric H+/K(+)-ATPase by substituted imidazo[1,2-a]pyridines and related analogues and its implication in modeling the high affinity potassium ion binding site of the gastric proton pump enzyme” (J Med Chem, 1991).

Experiments:
[1] = pKa value of the compound.; format: physicochemical
[2] = Compound was evaluated for the ability to inhibit purified H+/K+ -ATPase at pH 7.4, by using gastric membrane vesicles prepared from hog stomach.; format: functional, tissue-based, Sus scrofa
Summary of the method: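 Lyophilized, K+-permeable hog gastric membrane vesicles (10 μg) preincubated with inhibitor 30 min at 37 °C in 2 mM Pipes-Tris pH 7.4 with 10 mM KCl. Reaction started with 2 mM ATP/2 mM MgCl2. Read-out is inorganic phosphate release. K+-stimulated activity = total minus basal Mg2+ activity. Inhibitors added from methanol, final 1%. IC50 = 50% inhibition.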

[3] = Compound was evaluated for the ability to inhibit H+/K+ -ATPase formation in rabbit gastric glands.; format: functional, tissue-based, Oryctolagus cuniculus, Stomach
Summary of the method: (§1)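 Isolated rabbit gastric glands (collagenase-digested corpus mucosa, 37 °C ~1 h, rinsed, in respiratory medium pH 7.4). 10 mg wet weight glands incubated in RM with 0.05 μCi [14C]aminopyrine, stimulated with 10^-4 M histamine, 37 °C, 1 h shaking. Acid formation read as aminopyrine uptake. Inhibitors diluted in methanol, final 1%. IC50 = 50% inhibition.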

[4] = Inhibitory activity against histamine-stimulated gastric acid secretion in adult mengrel dogs, with surgically prepared Heidenhain pouches after peroral administration; format: functional; details: Canis lupus familiaris, Stomach, po
Summary of the method: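 Heidenhain pouch mongrel dogs under histamine-stimulated acid secretion, oral dosing 2-8 mg/kg. Reduction in acid output taken relative to the untreated control value in the same dog. ED50 by linear regression, with 95% confidence limits.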

[5] = Inhibitory activity against histamine-stimulated gastric acid secretion in adult mengrel dogs, with surgically prepared Heidenhain pouches after intravenous administration; format: functional; details: Canis lupus familiaris, Stomach
Summary of the method: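 Adult mongrel dogs with surgically prepared Heidenhain pouches, acid secretion stimulated by histamine. Intravenous dosing, 0.1-5 mg/kg. Acid output reduction measured against the non-drug control in the same animal. ED50 from linear regression, with 95% confidence limits.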

[6] = organism: Sus scrofa; assay: The percent of compound protonated at pH 7.4 in purified H+/K+ -ATPase from hog stomach.
[7] = Compound was evaluated for the ability to inhibitH+/K+ -ATPase formation in rabbit gastric glands.; format: functional, tissue-based, Oryctolagus cuniculus, Stomach; summary of the method: as §1
[8] = organism: Oryctolagus cuniculus; assay: The percent of compound protonated at pH 7.4.; format: functional

| SMILES | pKa [1] | IC50 [2] [uM l-1] | IC50 [3] [uM l-1] | ED50 [4] [mg/kg] | ED50 [5] [mg/kg] | Protonated [6] [%] | IC50 [7] [uM l-1] | Protonated [8] [%] |
| --- | --- | --- | --- | --- | --- | --- | --- | --- |
| Cc1nc2c(CCc3ccccc3)cccn2c1CC#N | 6 | 2 | 0.13 | > 4.4 | 0.1 | 3.83 | – | – |
| Cc1nc2c(OCc3ccccc3)cccn2c1CC#N | 5.5 | – | – | – | – | – | – | – |
| Cc1nc2c(C/C=C/c3ccccc3)cccn2c1CC#N | 6 | 206 | 442 | – | – | 3.83 | – | – |
| Cc1nc2c3c(ccn2c1CC#N)CCC(c1ccccc1)O3 (racemic) | 6 | 0.092 | 0.064 | – | – | 3.83 | – | – |
| Cc1nc2c(OCc3ccccc3)nccn2c1N | 4.6 | 178 | 8.08 | – | – | 0.158 | – | – |
| Cc1nc2c(/C=C/c3ccccc3)cccn2c1C | 7.2 | 1.68 | – | 4.8 | 0.7 | – | 0.99 | 38.7 |
| Cc1nc2c(/C=C\c3ccccc3)cccn2c1C | 7.2 | 28.4 | – | – | – | – | 17.5 | 38.7 |
| Cc1nc2c(CCc3ccccc3)cccn2c1N | 7.3 | 2.1 | 1.46 | – | – | 44.3 | – | – |
| Cc1nc2c(/C=C/Cc3ccccc3)cccn2c1N | 6.75 | 8.6 | 14.1 | – | – | 18.3 | – | – |
| Cc1nc2c(/C=C/Cc3ccccc3)cccn2c1CC#N | 5.7 | 14 | 3.8 | – | – | 1.96 | – | – |
| Cc1ccn2c(CC#N)c(C)nc2c1OCc1ccccc1 | 5.67 | 13.7 | 0.4 | – | – | 1.83 | – | – |
| Cc1nc2c(OCc3ccccc3)cccn2c1N | 6.81 | 0.89 | 0.31 | – | – | 20.4 | – | – |
